Results as given in ChEMBL document CHEMBL5104202, “Structure-Uptake Relationship Studies of Oxazolidinones in Gram-Negative ESKAPE Pathogens” (J Med Chem, 2022).
pIC50: −log10 of the molar value. In brackets after ≈: the same amount, converted by molar mass.

Legend:
Pseudomonas aeruginosa [1] = experiment: Antibacterial activity against efflux pump lacking Pseudomonas aeruginosa assessed as inhibition of bacterial growth; format: functional, organism-based
Pseudomonas aeruginosa [2] = experiment: Antibacterial activity against wild type Pseudomonas aeruginosa assessed as inhibition of bacterial growth; format: functional, organism-based
Escherichia coli [3] = experiment: Antibacterial activity against efflux pump lacking Escherichia coli assessed as inhibition of bacterial growth; format: functional, organism-based
Escherichia coli [4] = experiment: Antibacterial activity against Escherichia coli SQ110 DTC incubated for 24 hrs by twofold serial dilution method; format: functional
Procedure, shortened: (§1)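 MICs by twofold serial dilution in 96-well plates from 10 mM DMSO stocks. Cultures grown in the indicated media; for E. coli, A. baumannii and P. aeruginosa, inducers were 0.1% arabinose, 1% arabinose and 0.1 mM IPTG respectively.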

Acinetobacter baumannii [5] = experiment: Antibacterial activity against efflux pump lacking/recombinant OM pore producing Acinetobacter baumannii assessed as inhibition of bacterial growth; format: functional, organism-based
Escherichia coli [6] = experiment: Antibacterial activity against wild type Escherichia coli assessed as inhibition of bacterial growth; format: functional, organism-based
Escherichia coli [7] = experiment: Antibacterial activity against Escherichia coli SQ110 DTC C2610A incubated for 24 hrs by twofold serial dilution method; format: functional
Procedure, shortened: (§2)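 E. coli SQDTC (TolC-deficient, single rRNA operon) carrying LZD-resistant 23S rRNA substitutions. Compounds come from 10 mM DMSO stocks and are twofold serially diluted in 96-well plates.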

Acinetobacter baumannii [8] = experiment: Antibacterial activity against recombinant OM pore producing Acinetobacter baumannii assessed as inhibition of bacterial growth; format: functional, organism-based
Escherichia coli [9] = experiment: Antibacterial activity against efflux pump lacking/recombinant OM pore producing Escherichia coli assessed as inhibition of bacterial growth; format: functional, organism-based
Acinetobacter baumannii [10] = experiment: Antibacterial activity against efflux pump lacking/recombinant OM pore producing Acinetobacter baumannii incubated for 24 hrs by twofold serial dilution method; format: functional; procedure, shortened: as §1
Escherichia coli [11] = experiment: Antibacterial activity against Escherichia coli SQ110 DTC G2032A incubated for 24 hrs by twofold serial dilution method; format: functional; procedure, shortened: as §2
Pseudomonas aeruginosa [12] = experiment: Antibacterial activity against efflux pump lacking/recombinant OM pore producing Pseudomonas aeruginosa incubated for 24 hrs by twofold serial dilution method; format: functional; procedure, shortened: as §1
Escherichia coli [13] = experiment: Antibacterial activity against Escherichia coli SQ110 incubated for 24 hrs by twofold serial dilution method; format: functional; procedure, shortened: as §1
Escherichia coli [14] = experiment: Antibacterial activity against recombinant OM pore producing Escherichia coli assessed as inhibition of bacterial growth; format: functional, organism-based
Acinetobacter baumannii [15] = experiment: Antibacterial activity against efflux pump lacking Acinetobacter baumannii assessed as inhibition of bacterial growth; format: functional, organism-based
Pseudomonas aeruginosa [16] = experiment: Antibacterial activity against recombinant OM pore producing Pseudomonas aeruginosa assessed as inhibition of bacterial growth; format: functional, organism-based
Pseudomonas aeruginosa [17] = experiment: Antibacterial activity against efflux pump lacking/recombinant OM pore producing Pseudomonas aeruginosa assessed as inhibition of bacterial growth; format: functional, organism-based
Escherichia coli [18] = experiment: Antibacterial activity against efflux pump lacking/recombinant OM pore producing Escherichia coli incubated for 24 hrs by twofold serial dilution method; format: functional
Procedure, shortened: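 E. coli efflux-knockout/hyperporinated strain grown in M9 medium with 50 mM MOPS (pH 7.2) and 0.2% xylose. OM pore induced with 0.1% arabinose. Compounds come from 10 mM DMSO stocks and are twofold serially diluted in 96-well plates.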

Acinetobacter baumannii [19] = experiment: Antibacterial activity against wild type Acinetobacter baumannii assessed as inhibition of bacterial growth; format: functional, organism-based
Staphylococcus aureus = experiment: Antibacterial activity against Staphylococcus aureus ATCC 25923 incubated for 24 hrs by twofold serial dilution method; format: functional; procedure, shortened: as §1

Row | SMILES | pIC50 (Pseudomonas aeruginosa [1]) | pIC50 (Pseudomonas aeruginosa [2]) | pIC50 (Escherichia coli [3]) | MIC (Escherichia coli [4]) | pIC50 (Acinetobacter baumannii [5]) | pIC50 (Escherichia coli [6]) | MIC (Escherichia coli [7]) | pIC50 (Acinetobacter baumannii [8]) | pIC50 (Escherichia coli [9]) | MIC (Acinetobacter baumannii [10]) | MIC (Escherichia coli [11]) | MIC (Pseudomonas aeruginosa [12]) | MIC (Escherichia coli [13]) | pIC50 (Escherichia coli [14]) | pIC50 (Acinetobacter baumannii [15]) | pIC50 (Pseudomonas aeruginosa [16]) | pIC50 (Pseudomonas aeruginosa [17]) | MIC (Escherichia coli [18]) | pIC50 (Acinetobacter baumannii [19]) | MIC (Staphylococcus aureus)
1 | C[n+]1ccc(-c2ccc(N3C[C@H](CO)OC3=O)cc2F)cc1 | 4.31 | < 4.00 | 5.00 | 50 µM | 4.86 | 4.87 | 100 µM | 4.86 | 4.96 | > 100 µM | > 100 µM | > 100 µM | 100 µM | 4.91 | 4.63 | 4.22 | 5.03 | > 100 µM | 4.23 | > 100 µM
2 | Nc1ncc(-c2ccc(N3C[C@H](CO)OC3=O)cc2F)cn1 | < 4.00 | < 4.00 | 5.23 | 25 µM (≈ 7.61 µg/mL) | 4.28 | < 4.00 | 50 µM (≈ 15.2 µg/mL) | < 4.00 | 5.82 | 50 µM | 100 µM (≈ 30.4 µg/mL) | 12.5 µM | > 100 µM | 5.70 | 4.28 | < 4.00 | 4.48 | > 100 µM | < 4.00 | 6.25 µM (≈ 1.9 µg/mL)
3 | O=C1O[C@@H](CO)CN1c1ccc(-c2ccc(C(F)(F)F)cc2)c(F)c1 | 5.10 | < 4.00 | 5.39 | 25 µM (≈ 8.88 µg/mL) | 5.41 | 4.05 | > 100 µM | 4.39 | 5.54 | 6.25 µM | > 100 µM | > 100 µM | 100 µM (≈ 35.5 µg/mL) | 4.45 | 5.10 | < 4.00 | 5.85 | > 100 µM | < 4.00 | 3.12 µM (≈ 1.11 µg/mL)
4 | O=C1O[C@@H](CO)CN1c1ccc(-c2cnoc2)c(F)c1 | 4.64 | < 4.00 | 4.63 | – | 4.08 | < 4.00 | – | < 4.00 | 4.51 | – | – | – | – | 4.25 | 4.08 | < 4.00 | 4.48 | – | < 4.00 | –
5 | CC(C)(C)OC(=O)NNC(=O)C(CC#Cc1ccc(N2C[C@H](CO)OC2=O)cc1F)NC(=O)OC(C)(C)C (stereo not given in full) | < 4.00 | < 4.00 | 4.88 | – | < 4.00 | < 4.00 | – | < 4.00 | 4.25 | – | – | – | – | 4.29 | < 4.00 | < 4.00 | < 4.00 | – | < 4.00 | –
6 | CC(C)c1ccc(-c2ccc(N3C[C@H](CO)OC3=O)cc2F)c(C(C)C)c1 | 4.31 | < 4.00 | 4.80 | – | 5.09 | 4.00 | – | 4.11 | 5.18 | – | – | – | – | 4.69 | 4.76 | < 4.00 | 4.65 | – | < 4.00 | –
7 | O=C1O[C@@H](CO)CN1c1ccc(-c2ccc3c(c2)OCO3)c(F)c1 | 5.62 | < 4.00 | 6.52 | – | 5.82 | 4.64 | – | < 4.00 | 6.52 | – | – | – | – | 5.62 | 5.62 | < 4.00 | 6.52 | – | < 4.00 | –
8 | CSCC#Cc1ccc(N2C[C@H](CO)OC2=O)cc1F | < 4.00 | < 4.00 | 4.18 | – | < 4.00 | 4.02 | – | < 4.00 | 4.32 | – | – | – | – | 4.45 | < 4.00 | < 4.00 | < 4.00 | – | < 4.00 | –
9 | C[n+]1ccc2ccc(-c3ccc(N4C[C@H](CO)OC4=O)cc3F)cc2c1 | < 4.00 | < 4.00 | 5.25 | – | 5.03 | < 4.00 | – | 4.56 | 5.02 | – | – | – | – | 4.68 | 4.31 | < 4.00 | < 4.00 | – | < 4.00 | –
10 | CCOC(=O)C1CCN(CC#Cc2ccc(N3C[C@H](CO)OC3=O)cc2F)CC1 | < 4.00 | < 4.00 | < 4.00 | – | < 4.00 | < 4.00 | – | < 4.00 | < 4.00 | – | – | – | – | < 4.00 | < 4.00 | < 4.00 | < 4.00 | – | < 4.00 | –
11 | O=C1O[C@@H](CO)CN1c1ccc(-c2cccc3cc[nH]c23)c(F)c1 | < 4.00 | < 4.00 | 4.67 | – | 4.21 | 4.11 | – | < 4.00 | 5.14 | – | – | – | – | 4.71 | 4.19 | < 4.00 | < 4.00 | – | < 4.00 | –
12 | CC(O)c1ccc(OCC#Cc2ccc(N3C[C@H](CO)OC3=O)cc2F)cc1 (stereo not given in full) | < 4.00 | < 4.00 | 4.52 | – | 4.46 | 4.20 | – | < 4.00 | 4.87 | – | – | – | – | 4.61 | 4.21 | < 4.00 | 4.04 | – | < 4.00 | –
13 | O=C1O[C@@H](CO)CN1c1ccc(-c2cccc(S(=O)(=O)C(F)(F)F)c2)c(F)c1 | < 4.00 | < 4.00 | 4.71 | – | 4.41 | < 4.00 | – | < 4.00 | 4.90 | – | – | – | – | 4.67 | 4.31 | < 4.00 | < 4.00 | – | < 4.00 | –
14 | CC(C(=O)NCC#Cc1ccc(N2C[C@H](CO)OC2=O)cc1F)N1CCNCC1 (stereo not given in full) | < 4.00 | < 4.00 | < 4.00 | – | < 4.00 | < 4.00 | – | < 4.00 | < 4.00 | – | – | – | – | < 4.00 | < 4.00 | < 4.00 | < 4.00 | – | < 4.00 | –
15 | N=C(N)NCc1ccc(-c2ccc(N3C[C@H](CO)OC3=O)cc2F)cc1 | 4.92 | < 4.00 | 4.20 | – | 4.49 | < 4.00 | – | 4.18 | 4.25 | – | – | – | – | 4.25 | 4.17 | < 4.00 | 4.59 | – | < 4.00 | –
16 | O=C1O[C@@H](CO)CN1c1ccc(-c2ccc(-c3ccccn3)cc2)c(F)c1 | < 4.00 | < 4.00 | 4.25 | – | 4.67 | 4.12 | – | 4.45 | 4.26 | – | – | – | – | 4.33 | 4.67 | < 4.00 | < 4.00 | – | 4.45 | –
17 | O=C1O[C@@H](CO)CN1c1ccc(-c2cc(F)cc(F)c2)c(F)c1 | < 4.00 | < 4.00 | < 4.00 | – | < 4.00 | < 4.00 | – | < 4.00 | < 4.00 | – | – | – | – | < 4.00 | < 4.00 | < 4.00 | < 4.00 | – | < 4.00 | –
18 | CC(=O)OCC#Cc1ccc(N2C[C@H](CO)OC2=O)cc1F | < 4.00 | < 4.00 | 4.14 | – | < 4.00 | < 4.00 | – | < 4.00 | 4.40 | – | – | – | – | 4.35 | < 4.00 | < 4.00 | < 4.00 | – | < 4.00 | –
